Only some compounds are listed: those with a hit (about 2.6% of all), similar ones and a draw of the others.
ABCB6 inh 2 = human ABCB6 transporter inhibition | Q9NP58 | K562-ABCB6 porphyrin accumulation, flow cytometry, 1 h; active compounds read low | fluorescence ratio to DMSO, % at 10 µM | 0.19% of 360,000 active;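 active = fluorescence ratio to DMSO below 75%, the collection mean minus 3 SD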;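 note: signal is porphyrin accumulated inside mitochondria; 100% equals median channel fluorescence of DMSO control wells; lower ratio means ABCB6 inhibition with less porphyrin fluorescence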
Exocytosis inh = lytic granule exocytosis inhibition; TALL-104 LAMP-1 surface exposure, flow cytometry; cells stimulated with thapsigargin and PMA; 0.66% of 360,000 active; inhibition, % at 10 µM;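 active = inhibition above about 55%, limit read from the data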
iPSC survival up = hiPSC single-cell survival enhancement. ATPlite luminescence; 100% = ROCK inhibitor wells, 0% = DMSO. survival enhancement, % at 20 µM. 0.044% of 360,000 active. AID 602274; in the data active = survival enhancement above about 18%;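 note: cells exposed to compounds for 16 hours before the ATP read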
Tb MetRS inh = Trypanosoma brucei MetRS inhibition. purified T. brucei MetRS, ATP depletion, Kinase-Glo luminescence. inhibition, % at 11.9 µM. 0.4% of 360,000 active;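 active = inhibition above a per-plate cutoff of the control wells' mean inhibition plus 3 SD, cut at about 5.5% in these data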;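 note: 0% = DMSO wells median and 100% = median of wells with control inhibitor compound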
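Dosing: 11.9 µM compound single dose, 0.9% DMSO; Assay system: purified T. brucei MetRS enzyme; Measured by: Kinase-Glo luciferase luminescence reporting remaining unconsumed ATP; Schedule: 15 min plus 2 h at 25 °C.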
MC4R barr agon = human MC4R agonism via beta-arrestin | activation, % at 8.9 µM | P32245 | AID 540308 | 0.98% of 360,000 active | U2OS MC4R beta-arrestin complementation, luminescence; percent of melanotan II response, DMSO zero;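 active = activation above a per-plate cutoff, the mean activation of sample wells on that plate plus 3 SD, cut at about 8% in these data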
Target sequence (P32245 whole entry, looked up): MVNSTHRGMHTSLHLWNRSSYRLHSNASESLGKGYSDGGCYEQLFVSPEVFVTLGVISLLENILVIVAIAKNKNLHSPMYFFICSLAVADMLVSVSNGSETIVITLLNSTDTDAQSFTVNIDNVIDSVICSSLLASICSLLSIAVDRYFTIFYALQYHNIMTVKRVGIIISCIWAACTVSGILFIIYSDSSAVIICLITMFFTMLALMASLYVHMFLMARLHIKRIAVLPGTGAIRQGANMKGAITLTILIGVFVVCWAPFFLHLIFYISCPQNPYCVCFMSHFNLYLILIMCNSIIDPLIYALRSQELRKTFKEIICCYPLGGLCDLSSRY
MC4R antagonist = antagonists of human melanocortin 4 receptor (MC4R); 0.48% of 360,000 active; inhibition, % at 6.5 µM; P32245; MC4R-expressing cells, MTII-stimulated cAMP, LANCE TR-FRET; AID 540295;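 active = inhibition above its plate's cutoff, the mean of tested wells on that plate plus 3 SD, cut at about 29% in these data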;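 note: 0% = Melanotan II alone and 100% = Melanotan II plus saturating MCL0020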
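Material – human MC4R-expressing U2OS cells · Repeats – no replicates · Detection – TR-FRET with Eu-cAMP and labeled anti-cAMP, 671 nm · Times – compound 30 min, challenge 1 h, detection 1 h · Compound – single nominal compound dose of 6.5 µM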
MC4R barr ag = human MC4R beta-arrestin agonism confirmation; shares compounds with MC4R barr agon; U2OS MC4R beta-arrestin recruitment, luminescence; scaled DMSO 0%, Melanotan II 100%; activation, % at 8.9 µM; 31% of 2,400 active; AID 602192;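 active = mean activation across replicates above the hit cutoff set in the earlier primary screen, cut at about 8% in these data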
MOR DOR agonist = counter-screen for MC4R agonists: agonists of mu-delta opioid heterodimer; shares compounds with MC4R barr agon; U2OS PathHunter beta-arrestin, beta-gal luminescence; percent of deltorphin B response, DMSO zero; activation, % at 9.2 µM; 5.8% of 2,400 active;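 active = mean activation across replicates exceeds the hit threshold derived in the earlier primary screen, cut at about 18% in these data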;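 note: 100% = deltorphin B at 0.9 µM final and 0% = DMSO alone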
Active calls of the source: *; ? = inconclusive; / = no result given; ! = not active in a repeat.

SMILES	ABCB6 inh 2	Exocytosis inh	iPSC survival up	Tb MetRS inh	MC4R barr agon	MC4R antagonist	MC4R barr ag	MOR DOR agonist
CCC(C)(C)NC(=O)C(c1ccc(C)cc1)N(Cc1ccco1)C(=O)Cn1nnc2ccccc21 (centres undefined)	93.0	-1.4	4.6	-1.6	9.9*	-2.5	3.4	4.5
COc1ccc(Cn2c(C)nc3c(c2=O)c2nc4ccccc4nc2n3Cc2ccco2)cc1	107.0	42.7	0.7	0.0	11.0*	19.4	-3.2	1.7
O=c1c(Cl)c(N/N=C/c2ccc(Cl)cc2)cnn1-c1ccccc1	99.0	3.1	0.1	-0.7	18.4*	2.9	9.4*	4.6
CC(C)(C)c1ccc(/C=N/NC(=O)Cc2c[nH]c3ccccc23)cc1	95.0	1.5	-3.0	-0.8	10.0*	-1.3	4.5	11.2
Cc1cc(C(=O)N/N=C/c2c(C)nn(-c3ccccc3)c2Cl)n[nH]1	94.0	14.9	-0.3	-0.6	-1.6	-2.6	/	/
Cc1ccc2oc(-c3ccc(NC(=O)CC(C)C)cc3)nc2c1	96.0	4.2	-2.2	-0.2	14.2*	3.0	-2.2	3.4
COc1ccc(NC(=O)CSc2nc3c(c(=O)n(C)c(=O)n3C)n2C)c(OC)c1	93.0	-5.0	0.7	-0.7	-0.5	-6.4	/	/
CCOC(=O)c1cnc2ccc(OC)cc2c1NCc1ccccc1	100.0	-2.4	-0.2	-0.6	0.1	4.2	/	/
CCC(=O)N(Cc1c(C)nn(-c2ccccc2)c1Cl)c1ccc(Cl)cc1	95.0	-5.4	0.4	0.0	0.8	6.0	/	/
O=C(COC(=O)c1ccc2ncsc2c1)Nc1cc([N+](=O)[O-])ccc1Cl	94.0	2.6	-0.5	-0.1	22.8*	1.3	7.5	12.9
CCCC(NC(=O)C(C)N1CCN(S(=O)(=O)c2ccccc2)CC1)c1ccccc1 (centres undefined)	100.0	2.8	-0.3	-0.1	-2.6	-5.0	/	/
COc1ccc(-c2cc(C(=O)Nc3ccccc3SC)no2)cc1OC	102.0	-3.9	2.3	0.0	39.3*	-4.9	3.0	13.2
CC1CCCCN1S(=O)(=O)c1csc(C(N)=O)c1 (centres undefined)	102.0	1.1	-0.6	0.1	1.5	1.1	/	/
COCCNC(=O)c1ccc(-n2c(SCc3cc(F)ccc3F)nc3ccccc3c2=O)cc1	98.0	5.9	-0.4	-0.9	12.4*	6.6	8.3*	3.8
CCCCCNC(=O)C1CCC(Cn2c(=S)[nH]c3ccccc3c2=O)CC1 (centres undefined)	102.0	-1.7	0.2	-0.2	-0.3	3.4	/	/
CCc1nonc1NC(=O)c1oc2cc(C)c(C)cc2c1C	97.0	-2.9	-0.5	-0.2	11.8*	0.6	2.4	5.9
Fc1cccc(F)c1C(Nc1nncs1)Nc1nncs1	100.0	-1.1	-0.5	-0.7	/	/	/	/
COc1ccc2cc3cc(C(=O)Nc4ccc5c(c4)OCCO5)oc3nc2c1	84.0	-1.5	-0.5	-0.2	43.2*	-7.0	8.0	6.1
CCOc1ccc(CC(=O)Nc2c(C(=O)Nc3ccccc3)oc3ccccc23)cc1OCC	96.0	-1.8	0.1	-0.7	15.0*	2.3	10.9*	0.6
Cc1ccc(NC(=S)NC(=O)c2ccc(-c3ccc(Cl)cc3)o2)c(O)c1	100.0	-2.1	1.6	-0.1	16.4*	7.0	20.9*	1.9
CCOC(=O)c1c(NC(=O)COC(=O)c2nccnc2N)sc2c1CCC2	101.0	-3.6	-0.4	-0.7	15.7*	-4.4	4.8	6.0
O=c1[nH]c(-c2ccc(-c3cccc(Cl)c3)o2)nc2ccccc12	99.0	5.7	-5.1	-0.3	12.6*	-3.0	-1.6	2.4
O=C(CCc1ccccc1)N=C1SC2CS(=O)(=O)CC2N1c1ccccc1 (centres undefined)	98.0	-1.1	-0.5	-0.3	-2.0	2.5	/	/
Cc1ccc(OCc2cc(C(=O)N3CCN(CC(=O)NC(C)C)CC3)no2)cn1	94.0	-1.4	-0.5	-0.5	-3.1	-0.1	/	/
CCCSc1nc2sc3c(c2c(=O)[nH]1)CC(C)(CC)OC3 (centres undefined)	96.0	-6.9	0.9	-0.3	0.6	19.0	/	/
SMILES	ABCB6 inh 2	Exocytosis inh	iPSC survival up	Tb MetRS inh	MC4R barr agon	MC4R antagonist	MC4R barr ag	MOR DOR agonist
c1ccc(Nc2nnc(-c3cccc4ccccc34)o2)cc1	99.0	-0.6	-0.4	-0.5	16.8*	6.5	7.5	7.8
CN(C)C(=O)/C(C#N)=C\c1cc(Br)c(Sc2ccc(Cl)cc2)o1	97.0	14.7	-1.9	0.2	13.8*	4.6	0.0	5.6
CCCNC(=O)c1ccc(-c2nc3ccccc3s2)s1	106.0	0.7	-4.4	-0.2	11.2*	10.8	-2.0	11.4
Cc1ccc(NS(=O)(=O)c2ccc(C(=O)N3CC(C)CC(C)C3)cc2)cc1 (centres undefined)	99.0	8.3	0.2	-0.4	2.6	8.7	/	/
Cc1ccc(C(C)C)c(OCc2nn(CC(=O)c3ccc(OC(F)F)cc3)c3[n+]2CCCCC3)c1	88.0	8.9	-0.7	-0.8	19.6*	16.0	14.3*	25.1*
CN1CC2(C)OC(=O)C(Cl)=C2CC1c1ccccc1 (centres undefined)	98.0	4.2	-1.1	0.3	-1.9	-0.1	/	/
Cc1cc(=O)n2nc(N3CCCC(C(=O)NCc4cccc(Br)c4)C3)sc2n1 (centres undefined)	99.0	-0.5	-0.2	0.4	1.4	14.0	/	/
O=C(N/N=C/c1cccc(O)c1)c1ccc(COc2cccc3cccnc23)cc1	97.0	0.1	-0.9	-0.2	0.8	-3.3	/	/
CCc1c(C)[nH]c(C(=O)OCc2ccccc2)c1C	96.0	4.0	-1.3	-0.8	10.2*	-0.9	1.1	8.0
COCCCN(C(=S)NC(=O)C12CC3CC(CC(C3)C1)C2)c1c(N)n(Cc2ccccc2)c(=O)[nH]c1=O	101.0	-4.1	-0.7	-0.5	-0.1	4.6	/	/
Cc1nnc2c3ccccc3ccn12	102.0	-1.2	0.2	-0.4	-1.7	-5.0	/	/
O=C(CN(c1ccc(F)cc1)S(=O)(=O)c1ccccc1)N1CCOCC1	101.0	0.3	-0.4	0.2	-3.4	11.7	/	/
C=CCNC(=S)N/N=C/c1ccc(-c2ccc(Cl)cc2Cl)o1	91.0	?	-0.5	0.1	10.4*	0.4	6.9	4.8
Cc1ccc(C(C(=O)NC2CCCCC2)N(C(=O)Cc2c[nH]c3ccccc23)c2ccccc2)o1 (centres undefined)	98.0	1.6	2.6	-0.3	12.3*	-6.1	6.0	9.9

High-throughput results (PubChem)
